In ChEMBL document CHEMBL3124858, “Drug design targeting protein-protein interactions (PPIs) using multiple ligand simultaneous docking (MLSD) and drug repositioning: discovery of raloxifene and bazedoxifene as novel inhibitors of IL-6/GP130 interface” (J Med Chem, 2014):
Calls of active or inactive are those of the source. The calls are words filed in the database; no cut-off is given here.

How the values were obtained:
[1] = biological target: T1, IL6Ralpha/GP130 (Homo sapiens) (UniProt P08887+P40189); test: Inhibition of IL-6Ralpha/GP130 interaction in ER-negative human SUM159 cells overexpressing IL-6 assessed as inhibition of constitutive STAT3 phosphorylation at Y705 at 10 to 30 uM after 24 hrs by Western blot analysis; format: cell-based
T1 sequence (P08887 whole entry, looked up, one chain of several): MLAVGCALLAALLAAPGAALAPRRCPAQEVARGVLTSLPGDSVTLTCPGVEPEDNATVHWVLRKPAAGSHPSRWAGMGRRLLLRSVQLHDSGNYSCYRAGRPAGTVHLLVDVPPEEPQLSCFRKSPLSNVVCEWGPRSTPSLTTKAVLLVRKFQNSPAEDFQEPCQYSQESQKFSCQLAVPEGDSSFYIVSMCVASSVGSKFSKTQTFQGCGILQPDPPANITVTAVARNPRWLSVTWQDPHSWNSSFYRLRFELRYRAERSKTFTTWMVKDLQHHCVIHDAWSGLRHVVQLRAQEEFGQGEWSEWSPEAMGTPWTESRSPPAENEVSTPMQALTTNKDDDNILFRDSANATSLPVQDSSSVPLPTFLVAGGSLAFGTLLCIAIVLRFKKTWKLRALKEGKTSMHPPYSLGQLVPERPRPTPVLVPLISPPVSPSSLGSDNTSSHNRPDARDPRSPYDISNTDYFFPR
In short: (§1)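 Constitutive STAT3 activity in SUM159 (ER negative) cells grown in DMEM/10% FBS. Compound (10-50µM) or DMSO added at 60-80% confluence with 10% FBS for 24 h. RIPA whole-cell lysates run on SDS-PAGE and immunoblotted overnight at 4 °C for pSTAT3 (Tyr705), STAT3 and GAPDH. Detection by chemiluminescence.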

[2] = biological target: T1, IL6Ralpha/GP130 (Homo sapiens); test: Inhibition of IL-6Ralpha/GP130 interaction in human PANC-1 cells assessed as inhibition of IL-6-induced STAT3 phosphorylation at Y705 at 25 uM […] measured after 24 hrs by Western blot analysis; format: cell-based
In short: (§2)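 PANC-1 cells (GP130+, ER−) in DMEM/10% FBS, stimulated with 50 ng/ml IL-6 or IFN-γ for 30 min before compound (10-50µM range), then 24 h at 60-80% confluence with 10% FBS. Whole-cell extracts made in RIPA with protease inhibitors. Blotted for pSTAT3 (Tyr705), STAT3, pSTAT1 (Tyr701), STAT1 and GAPDH, with chemiluminescent detection.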

PANC-1 = test: Inhibition of IFN-gamma receptor/GP130 interaction in human PANC-1 cells assessed as inhibition of IFN-gamma-induced STAT1 phosphorylation at Y701 at 25 uM […] measured after 24 hrs by Western blot analysis; format: cell-based; in short: as §2
[3] = Cytotoxicity against ER-negative human SUM159 cells assessed as cell viability after 72 hrs by MTT assay in presence of IL-6; format: functional, cell-based; conditions: SUM-159-PT
In short: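 SUM159 (ER negative) seeded at 3,000 cells/well, given […] compound in triplicate with 10% FBS. Incubated 72 h at 37 °C, then MTT read-out, absorbance at 595 nm. IC50 from curve fitting.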

[4] = Cytotoxicity against human MIAPaCa2 cells assessed as cell viability; format: functional, cell-based; conditions: MIA PaCa-2
[5] = biological target: LIFR/GP130 (Homo sapiens) (UniProt P40189+P42702); test: Inhibition of LIFR/GP130 interaction in human PANC-1 cells assessed as inhibition of LIF-induced STAT3 phosphorylation at Y705 at 25 uM after 24 hrs by Western blot analysis; format: cell-based
LIFR/GP130 (Homo sapiens), sequence (P42702 whole entry, looked up, one chain of several): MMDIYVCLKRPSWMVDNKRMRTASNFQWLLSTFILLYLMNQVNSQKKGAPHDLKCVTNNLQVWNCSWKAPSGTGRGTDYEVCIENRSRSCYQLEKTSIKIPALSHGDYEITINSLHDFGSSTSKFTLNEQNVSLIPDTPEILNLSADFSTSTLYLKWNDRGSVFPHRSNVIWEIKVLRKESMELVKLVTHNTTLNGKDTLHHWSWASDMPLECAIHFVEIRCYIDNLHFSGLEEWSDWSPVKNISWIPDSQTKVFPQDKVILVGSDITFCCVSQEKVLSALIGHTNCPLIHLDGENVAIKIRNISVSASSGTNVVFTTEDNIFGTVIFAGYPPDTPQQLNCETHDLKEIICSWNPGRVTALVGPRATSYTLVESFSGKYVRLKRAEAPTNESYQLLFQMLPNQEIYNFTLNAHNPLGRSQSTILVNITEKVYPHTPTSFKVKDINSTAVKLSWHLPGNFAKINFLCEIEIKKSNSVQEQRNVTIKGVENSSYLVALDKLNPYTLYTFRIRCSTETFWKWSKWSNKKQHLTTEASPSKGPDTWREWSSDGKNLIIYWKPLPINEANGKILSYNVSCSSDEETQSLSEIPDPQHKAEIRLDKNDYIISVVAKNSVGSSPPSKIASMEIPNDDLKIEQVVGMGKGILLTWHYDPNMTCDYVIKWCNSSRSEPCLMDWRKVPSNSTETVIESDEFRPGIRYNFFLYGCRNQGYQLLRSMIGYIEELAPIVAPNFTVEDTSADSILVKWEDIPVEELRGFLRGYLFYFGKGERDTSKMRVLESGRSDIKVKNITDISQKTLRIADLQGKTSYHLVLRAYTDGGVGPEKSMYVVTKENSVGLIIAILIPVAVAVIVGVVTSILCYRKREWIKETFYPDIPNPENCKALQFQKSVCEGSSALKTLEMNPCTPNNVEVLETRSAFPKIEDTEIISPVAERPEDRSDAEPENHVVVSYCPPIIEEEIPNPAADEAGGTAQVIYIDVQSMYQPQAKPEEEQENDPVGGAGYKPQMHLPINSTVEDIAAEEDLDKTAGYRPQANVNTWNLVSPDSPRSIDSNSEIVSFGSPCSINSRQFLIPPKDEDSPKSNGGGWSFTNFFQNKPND

[6] = biological target: T2, Interleukin-6 receptor subunit beta (Homo sapiens, UniProt P40189); test: Binding affinity to GP130 (unknown origin) by surface plasmon resonance analysis
T2 sequence (P40189 whole entry): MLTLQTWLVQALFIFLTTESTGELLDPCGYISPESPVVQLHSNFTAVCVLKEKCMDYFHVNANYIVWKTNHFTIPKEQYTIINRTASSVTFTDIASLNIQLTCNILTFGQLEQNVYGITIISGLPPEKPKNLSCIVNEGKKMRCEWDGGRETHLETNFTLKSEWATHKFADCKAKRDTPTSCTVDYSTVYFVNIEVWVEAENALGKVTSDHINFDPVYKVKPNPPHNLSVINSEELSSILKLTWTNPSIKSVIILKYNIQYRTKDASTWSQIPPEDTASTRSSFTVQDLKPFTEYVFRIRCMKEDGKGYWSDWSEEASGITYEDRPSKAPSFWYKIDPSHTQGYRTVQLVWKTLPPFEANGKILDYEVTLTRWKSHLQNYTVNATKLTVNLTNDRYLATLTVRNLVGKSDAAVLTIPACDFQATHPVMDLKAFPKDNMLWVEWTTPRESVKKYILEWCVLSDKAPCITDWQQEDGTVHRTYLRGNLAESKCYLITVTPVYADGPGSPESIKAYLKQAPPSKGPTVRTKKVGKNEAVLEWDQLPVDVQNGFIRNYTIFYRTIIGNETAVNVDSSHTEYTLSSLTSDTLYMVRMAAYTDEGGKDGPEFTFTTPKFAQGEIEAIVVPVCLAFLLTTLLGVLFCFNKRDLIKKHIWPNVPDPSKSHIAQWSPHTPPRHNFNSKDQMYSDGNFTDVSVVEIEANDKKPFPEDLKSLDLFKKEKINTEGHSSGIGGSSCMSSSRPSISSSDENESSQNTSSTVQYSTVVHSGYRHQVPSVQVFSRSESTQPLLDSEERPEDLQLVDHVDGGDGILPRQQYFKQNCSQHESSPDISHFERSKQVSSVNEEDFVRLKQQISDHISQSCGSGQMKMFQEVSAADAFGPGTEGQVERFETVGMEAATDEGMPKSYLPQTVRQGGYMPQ

[7] = biological target: T1, IL6Ralpha/GP130 (Homo sapiens); test: Inhibition of IL-6Ralpha/GP130 interaction in ER-negative human SUM159 cells overexpressing IL-6 assessed as inhibition of constitutive STAT3 phosphorylation at Y705 at 15 to 50 uM after 24 hrs by Western blot analysis; format: cell-based; in short: as §1

SMILES | inhibition [1] | inhibition [2] | inhibition (PANC-1) | IC50 [3] | IC50 [4] | inhibition [5] | Kd [6] | inhibition [7]
Cc1c(-c2ccc(O)cc2)n(Cc2ccc(OCCN3CCCCCC3)cc2)c2ccc(O)cc12 [BAZEDOXIFENE] | Active | Active | inactive | 24.9 µM | 9.7 µM | inactive |  | 
CCCCC1=C(C)C(=O)[C@](C)(CN2c3ccccc3[C@]3(O)CCOC23)C1=O (stereo partly drawn) [MADINDOLINE A] |  |  |  | > 250 µM |  |  | 288 µM | 
O=C(c1ccc(OCCN2CCCCC2)cc1)c1c(-c2ccc(O)cc2)sc2cc(O)ccc12 [RALOXIFENE] |  |  | inactive | 43.2 µM | 26.3 µM | inactive |  | Active
